Results on three compounds are retold here after ChEMBL document CHEMBL1134792, “Antimitotic antitumor agents: synthesis, structure-activity relationships, and biological characterization of N-aryl-N'-(2-chloroethyl)ureas as new selective alkylating agents” (J Med Chem, 2001).

Activity calls are given as the source filed them. The rule behind the calls is not given here.

The subject of experiment [1] is LoVo. Put plainly: Dose required to inhibit cell growth was determined against LoVo cell line a human colon adenocarcinoma; NA= Not active represents IC50 >400 uM. In kind it is functional, cell-based. The method in brief: (§1)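 Alamar Blue growth-inhibition assay. Cells ((1–5) × 10³ per well) were preincubated for 24 h, then exposed to increasing drug concentrations for 72 h at 37 °C. Alamar Blue (20%) was added and fluorescence read at ex 485 / em 590 nm. IC50 is the dose inhibiting growth by 50%. Means of ≥3 independent determinations.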

Experiment [2] has as its system MDA-MB-231. As to the kind of experiment: Dose required to inhibit cell growth was determined against MDA-MB-231 cell line of human non-hormone dependent breast carcinoma. It is filed as functional, cell-based. Summed up:
(§2)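 Alamar Blue growth assay. (1–5) × 10^3 cells per well preincubated 24 h, then exposed to increasing drug concentrations for 72 h at 37 °C. Medium replaced with PBS containing 20% Alamar Blue, fluorescence read at 485/590 nm. IC50 is the dose inhibiting growth by 50%.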

The test system of another experiment is K562. Put plainly: Dose required to inhibit cell growth was determined against K562 cell line of chronic myelogenous leukemia. In kind it is functional, cell-based. Particulars: Homo sapiens. Summed up: as §2
A further experiment has as its system HT-29. As to the kind of experiment: Dose required to inhibit cell growth was determined against HT-29 cell line of human adenocarcinoma. It is filed as functional, cell-based. The method in brief:
as §2

Experiment [3] concerns P388. As to the kind of experiment: Dose required to inhibit cell growth was determined against P388D1 cell line of murine lymphocytotic leukemia; NA= Not active represents IC50 >400 uM. In kind it is functional, cell-based. The conditions noted are these: Mus musculus. Summed up:
as §1

In the next experiment the test system is L1210. As to the kind of experiment: Dose required to inhibit cell growth was determined against L1210 cell line of murine lymphocytotic leukemia. It is filed as functional, cell-based. Particulars: Mus musculus. Summed up: as §2
Experiment [4] deals with MDA-MB-231. Put plainly: Beta tubulin alkylation activity in MDA-MB-231 cells. It is filed as functional, Homo sapiens. More on the design: concentration or dose not given beside the values. The method in brief: (§3)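 MDA-MB-231 cells (~5 × 10^6), exponentially growing, exposed to 30 μM compound for 24 h at 37 °C. Lysed in Laemmli buffer, run on 10% SDS-PAGE, immunoblotted with anti-β-tubulin (TUB 2.1, 1:500) and peroxidase anti-mouse secondary, ECL detection. Normal and alkylated band densities integrated to give % alkylated β-tubulin. Representative of three experiments.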

Experiment [5] deals with CHO. As to the kind of experiment: Dose required to inhibit cell growth was determined against CHO cell line; Not active represents IC50 >400 uM. It is filed as functional, cell-based. Particulars: Cricetulus griseus. Summed up:
as §1

Experiment [6] deals with MDA-MB-231. Put plainly: Beta tubulin alkylation activity in MDA-MB-231 cells; not determined. It is filed as functional, Homo sapiens. The method in brief: as §3
The nature of experiment [7]: Alkylating activity using 4-(4-nitrobenzyl)-pyridine(NBP) colorimetric assay.
The test system of experiment [8] is MDA-MB-231. As to the kind of experiment: Dose required to inhibit cell growth was determined against MDA-MB-231 cell line of human non-hormone dependent breast carcinoma; Not active represents IC50 >400 uM. In kind it is functional, cell-based. Summed up:
as §1

In experiment [9] the test system is CHO. As to the kind of experiment: Dose required to inhibit cell growth was determined against CHO cell line. It is filed as functional, cell-based. Particulars: Cricetulus griseus. Summed up:
as §2

Experiment [10] has as its system LoVo. As to the kind of experiment: Dose to inhibit cell growth determined against LoVo cell line of human adenocarcinoma. In kind it is functional, cell-based. The method in brief: as §2
A short description of experiment [11]: Alkylating activity by using 4-(4-nitrobenzyl)-pyridine(NBP) colorimetric assay. The method in brief: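 NBP colorimetric assay. Drug at 400 nmol/mL in ethanol was mixed with 10% NBP in ethanol and 50 mM sodium acetate pH 4.3, then heated at 80 °C for 60, 90, 120 or 150 min. Samples were chilled and basified with KOH/ethanol, and A570 was read against a drug-free blank. The alkylation rate (A570/min) is the slope of a linear regression of absorbance vs time. Mean ± SD of ≥3 independent experiments.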

In experiment [12] the test system is P388. As to the kind of experiment: Dose required to inhibit cell growth was determined against P388D1 cell line of murine lymphocytotic leukemia. It is filed as functional, cell-based. The conditions noted are these: Mus musculus. Summed up: as §2
Experiment [13] concerns MDA-MB-231. Put plainly: DNA damages caused in MDA-MB-231 cells after 2 hr exposure to a concentration of 400 uM. In kind it is functional. The method in brief: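 Growing MDA-MB-231 cells held 2 h at 37 °C in medium with or without 400 μM compound. Cells washed in cold PBS and lysed in Tris/SDS/EDTA/deferoxamine/proteinase K buffer. DNA isolated by salting out, then 3'-end labeled by T4 DNA polymerase nucleotide exchange. Incorporated radioactivity measured by dot filtration, expressed as dCps exchanged/ng DNA. Means ± SD, ≥3 determinations.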

As a reminder, the IC50 is the concentration needed to halve the response being measured.

On to `O=C(NCCCl)Nc1ccccc1`, for which the NA entry in the experiment on LoVo [1] and in the experiment with P388 [3] was “inactive” each time. Moreover, the IC50 in the experiment on MDA-MB-231 [2] is 140 µM; with K562, more than 100 µM; with HT-29, more than 100 µM; in the experiment on L1210 it was 57 µM. The compound further returned an Activity in the experiment with MDA-MB-231 [4] of 0%.
Take `CCNC(=O)Nc1ccc(C(C)(C)C)cc1`: the NA entry with CHO [5] and with MDA-MB-231 [8] was “inactive” in each case. The IC50 in the experiment with K562 is 84 µM; with HT-29, 83 µM. In addition, the figures for the Activity (in the experiment with MDA-MB-231 [6]; in experiment [7]) were 0 and 0.07, respectively.
Take `O=C(NCCCl)Nc1ccc2c(c1)CCC2`: the concentration for half-maximal inhibition (IC50) in the experiment on MDA-MB-231 [2] was 10 µM; in the experiment on K562, 5.5 µM; in the experiment with CHO [9], 10 µM; with LoVo [10] it was 5.1 µM; in the experiment with HT-29, 10 µM; in the experiment with L1210, 5 µM. In the experiment with P388 [12], this compound gave a 50% inhibitory concentration (IC50) of 7.3 µM. Further, the Activity in [11] is 3.5 A570 min-1; with MDA-MB-231 [4] it was 43%. Besides, in the experiment with MDA-MB-231 [13], the DNA damage is reported as 2.37 10e7 exchanged dCps (ng of DNA).
